Assay results gathered from unrelated publications.
Compare with care: the assays were run in different laboratories.
Target: Serine/threonine-protein kinase TAO1 (TAOK1, Homo sapiens, UniProt Q7L7X3)
Sequence (Q7L7X3 1-1001, as in one of the studies): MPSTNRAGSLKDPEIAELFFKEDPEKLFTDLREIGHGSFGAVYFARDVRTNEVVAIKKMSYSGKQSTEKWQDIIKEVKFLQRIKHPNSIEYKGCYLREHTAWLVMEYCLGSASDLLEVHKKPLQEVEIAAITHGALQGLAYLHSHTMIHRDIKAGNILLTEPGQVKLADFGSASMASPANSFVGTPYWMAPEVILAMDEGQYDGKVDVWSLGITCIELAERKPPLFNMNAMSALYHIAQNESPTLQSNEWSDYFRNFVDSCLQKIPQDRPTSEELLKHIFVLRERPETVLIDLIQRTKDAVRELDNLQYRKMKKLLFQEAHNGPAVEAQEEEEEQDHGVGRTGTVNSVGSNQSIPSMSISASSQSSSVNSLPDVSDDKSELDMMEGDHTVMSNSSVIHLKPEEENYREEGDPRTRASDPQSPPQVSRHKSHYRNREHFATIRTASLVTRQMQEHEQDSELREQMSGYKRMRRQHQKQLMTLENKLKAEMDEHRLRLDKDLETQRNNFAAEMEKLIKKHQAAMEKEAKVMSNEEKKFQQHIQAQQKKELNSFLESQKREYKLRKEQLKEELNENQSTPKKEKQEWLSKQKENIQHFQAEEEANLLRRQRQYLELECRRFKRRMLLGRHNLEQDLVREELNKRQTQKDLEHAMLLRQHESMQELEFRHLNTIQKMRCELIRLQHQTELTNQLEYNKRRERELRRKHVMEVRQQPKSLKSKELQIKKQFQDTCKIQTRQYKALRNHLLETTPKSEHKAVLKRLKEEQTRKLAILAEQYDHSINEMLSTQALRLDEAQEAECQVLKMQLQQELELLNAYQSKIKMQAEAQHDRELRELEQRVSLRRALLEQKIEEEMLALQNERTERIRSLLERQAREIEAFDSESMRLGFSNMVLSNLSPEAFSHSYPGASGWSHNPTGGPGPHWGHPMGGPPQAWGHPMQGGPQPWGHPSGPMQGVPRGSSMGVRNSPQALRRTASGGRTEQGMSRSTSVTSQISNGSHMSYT

SMILES	observed	action	technique	concentration	endpoint	value
O=C(Nc1cnn(-c2csc(C(=O)NC3COC3)c2)c1)Nc1c(F)cccc1Cl	enzyme activity	inhibitor	–	5 µM	remaining activity	90.6%
Oc1cccc(-c2nc(N3CCOCC3)c3oc4ncccc4c3n2)c1	enzyme activity	inhibitor	–	10 µM	remaining activity	84%
COc1cc(-c2cn(C3CCc4ccccc4N(CC(F)(F)F)C3=O)nn2)ccc1-n1ccc(C)n1 (centres unmarked)	cell-free assay	–	competition with immobilised ligand	1 µM	remaining binding	92%
CCN(CC)c1ccc(C2=NNC(=O)CC2C)cc1[N+](=O)[O-] (centres unmarked)	enzyme activity	inhibitor	–	10 µM	remaining activity	115%
COc1cc(/C=C/C(=O)CC(=O)/C=C/c2ccc(O)c(OC)c2)ccc1O	enzyme activity	inhibitor	–	1 µM	activity vs control	84%
CNC(=O)c1cc(Oc2ccc(NC(=O)Nc3ccc(Cl)c(C(F)(F)F)c3)cc2)ccn1	cell-free assay	–	–	0.5 µM	remaining signal	82%
COc1cc(Nc2cnc(C#N)c(O[C@H](C)CN(C)C)n2)ncc1-c1cnn(C)c1	enzyme activity	inhibitor	radiometric	1 µM	remaining activity	87%
O=C(N1CCS(=O)(=O)CC1)N1C[C@H](c2ccc(OC(F)(F)F)cc2)C[C@H](c2nc(C3CC3)no2)C1	cell-free assay	–	competition with immobilised ligand	1 µM	remaining binding	100%
O=C1NC(=O)c2cc(Nc3ccc(F)cc3)c(Nc3ccc(F)cc3)cc21	cell-free assay	–	–	0.5 µM	remaining signal	90.3%
CN1CC(Oc2cnc(C#N)cc2-c2ccn3nc(NC(=O)C4CC4)cc3c2)C1	enzyme activity	inhibitor	–	1 µM	inhibition	-1%
COc1cc(Cl)c(C(=O)N[C@@H](CN[C@H]2CC[C@@H](N)CC2)Cc2ccc(C#N)cc2)cc1-c1ccc(CN[C@H](C)c2ccc(C)cc2)o1	enzyme activity	inhibitor	–	1 µM	remaining activity	97%
FC(F)c1nc2ccccc2n1-c1nc(N2CCOCC2)nc(N2CCOCC2)n1	enzyme activity	inhibitor	–	10 µM	remaining activity	93%
CO[C@@H](C)c1c(Nc2ccc([C@H](N(C)C(=O)C3CCS(=O)(=O)CC3)C(F)(F)F)cc2)cnc2cc(Cl)nn12	cell-free assay	–	competition with immobilised ligand	1 µM	remaining binding	100%
Cc1ccc(NC(=O)c2ccc(C)c(C(F)(F)F)c2)cc1C#Cc1nn(C2CCC(O)CC2)c2ncnc(N)c12 (centres unmarked)	cell-free assay	–	–	10 µM	remaining signal	18%
CNC(=O)Nc1ccc2c(c1)CC[C@@]21OC(=O)N(CC(=O)N(Cc2ccc(F)cc2)[C@@H](C)C(F)(F)F)C1=O	cell-free assay	–	competition with immobilised ligand	1 µM	remaining binding	94%
FC(F)(F)Oc1cccc(-c2cnc3ccc(-c4ccncc4)nn23)c1	enzyme activity	inhibitor	radiometric	5 µM	activity vs control	87%
Cc1c(C(=O)O)cc(-c2ccc(C3CCNCC3)cc2)c2ccc(-c3ccc(C(F)(F)F)cc3)cc12	binding	–	competition with immobilised ligand	1 µM	remaining binding	100%
Nc1ncnc2occ(-c3ccc(NC(=O)Nc4cc(C(F)(F)F)ccc4F)cc3)c12	cell-free assay	inhibitor	–	20 µM	remaining signal	0.3%
Clc1ccc(Nc2nnc(Cc3ccncc3)c3ccccc23)cc1	cell-free assay	–	–	0.5 µM	remaining signal	98.7%
CS(=O)(=O)c1cc(C2(NC(=O)c3cncc4c3cnn4-c3ccc(F)cc3)CC2)ccn1	cell-free assay	–	competition with immobilised ligand	1 µM	remaining binding	94%
